Values after ≈ are worked out from the molar mass of the structure shown. Active and inactive are the calls of the source. The calls are words filed in the database; no cut-off is given here.
How the values were obtained:
[1] = Inhibition of amyloid beta (1 to 42) secretion in human H4 cells overexpressing APP incubated for overnight by HTRF analysis; assay type: functional, cell-based
[2] = Reduction in amyloid beta (1 to 42) secretion in brain in triple transgenic LaFerla mouse at 30 mg/kg, po measured after 3 hrs relative to control; assay type: functional
Procedure, shortened: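 Triple transgenic LaFerla mice (APP Swedish, MAPT P301L, PSEN1 M146V) given 30 mg/kg po; brain Aβ1-42 measured 3 h postdose; n = 3.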

[3] = Reduction in amyloid beta (1 to 42) secretion in brain in Harlan Sprague-Dawley rat at 10 mg/kg, po measured after 3 hrs relative to control; assay type: functional
Procedure, shortened: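 Sprague–Dawley rats dosed 10 mg/kg po; brain Aβ1-42 measured 3 h postdose; n = 5.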

[4] = AUC (0 to 24 hrs) in Harlan Sprague-Dawley rat incubated for 24 hrs by LC-MS/MS analysis; assay type: ADME; set-up: time 24 hrs; conditions: in vivo
[5] = target: Gamma-secretase (Homo sapiens) (UniProt Q96BI3+Q9NZ42+Q8WW43+P49768+Q92542+P49810); test: Modulation of gamma-secretase in human H4 cells overexpressing APP incubated assessed as increase in amyloid beta (1 to 38) secretion for 24 hrs by MALDI-TOF mass spectrometric analysis; assay type: cell-based; conditions: filed as modulator
Procedure, shortened: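 H4-APPsw cells treated with compound; secreted Aβ species quantified by mass spectrometry; total Aβ1-x checked by ELISA up to 10 μM.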

Brain = test: Antialzheimer activity in rat brain assessed as reduction in amyloid beta (1 to 42) AUC at 10 mg/kg measured after 24 hrs relative to control; assay type: functional; set-up: scale not given: the % may be the effect or the level left
Procedure, shortened: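 Rats dosed orally; brain Aβ1-42 followed over 24 h, and the reduction in brain Aβ1-42 AUC integrated over 0–24 h was fitted to an indirect response PK/PD model.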

PXR (NR1I2) = target: T1, PXR (NR1I2) (Homo sapiens, UniProt O75469); test: Transactivation of PXR (unknown origin) assessed as CYP450 induction relative to 10 uM rifampicin; assay type: ADME
T1 sequence (O75469 whole entry): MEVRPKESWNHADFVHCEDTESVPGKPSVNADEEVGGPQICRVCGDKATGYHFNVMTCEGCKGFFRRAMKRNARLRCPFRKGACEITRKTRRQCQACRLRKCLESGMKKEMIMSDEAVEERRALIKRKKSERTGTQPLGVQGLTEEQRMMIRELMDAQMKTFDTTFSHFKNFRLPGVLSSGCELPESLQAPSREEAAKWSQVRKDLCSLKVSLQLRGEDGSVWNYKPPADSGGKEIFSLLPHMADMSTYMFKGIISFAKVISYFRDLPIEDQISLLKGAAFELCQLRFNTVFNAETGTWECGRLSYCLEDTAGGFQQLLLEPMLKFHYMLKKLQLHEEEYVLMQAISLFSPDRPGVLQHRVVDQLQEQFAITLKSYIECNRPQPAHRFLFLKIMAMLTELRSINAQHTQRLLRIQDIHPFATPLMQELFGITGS
Procedure, shortened: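 PXR in vitro transactivation assay; maximal response expressed relative to 10 μM rifampicin set as 100%.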

[6] = Inhibition of total amyloid beta secretion in human H4 cells overexpressing APP at 50 uM; assay type: cell-based
[7] = Metabolic stability in Beagle dog assessed as half life incubated for 24 hrs by LC-MS/MS analysis; assay type: ADME, Canis lupus familiaris
[8] = Fraction unbound in Beagle dog plasma measured after 24 hrs by LC-MS/MS analysis; assay type: ADME, cell-free, Canis lupus familiaris
Cytochrome P450 2C8 = target: T2, Cytochrome P450 2C8 (Homo sapiens, UniProt P10632); test: Inhibition of CYP2C8 in human liver microsomes; assay type: ADME
T2 sequence (P10632 whole entry): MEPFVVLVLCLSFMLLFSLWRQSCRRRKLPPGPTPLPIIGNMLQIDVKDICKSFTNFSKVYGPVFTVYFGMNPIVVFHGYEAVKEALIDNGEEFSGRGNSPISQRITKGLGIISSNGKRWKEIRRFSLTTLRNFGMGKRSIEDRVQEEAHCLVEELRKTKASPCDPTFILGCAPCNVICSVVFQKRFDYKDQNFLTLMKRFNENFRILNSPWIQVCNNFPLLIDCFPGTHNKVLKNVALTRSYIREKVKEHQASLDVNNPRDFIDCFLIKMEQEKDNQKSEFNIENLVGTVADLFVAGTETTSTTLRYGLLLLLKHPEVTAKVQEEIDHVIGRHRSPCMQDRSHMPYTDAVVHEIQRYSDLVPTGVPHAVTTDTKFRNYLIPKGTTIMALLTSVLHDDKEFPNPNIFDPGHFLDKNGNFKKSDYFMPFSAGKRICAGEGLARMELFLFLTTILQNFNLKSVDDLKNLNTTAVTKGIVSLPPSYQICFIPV

Cytochrome P450 2C9 = Cytochrome P450 2C9 (Homo sapiens, UniProt P11712); test: Inhibition of CYP2C9 in human liver microsomes; assay type: ADME
Chain of Cytochrome P450 2C9 (P11712 whole entry): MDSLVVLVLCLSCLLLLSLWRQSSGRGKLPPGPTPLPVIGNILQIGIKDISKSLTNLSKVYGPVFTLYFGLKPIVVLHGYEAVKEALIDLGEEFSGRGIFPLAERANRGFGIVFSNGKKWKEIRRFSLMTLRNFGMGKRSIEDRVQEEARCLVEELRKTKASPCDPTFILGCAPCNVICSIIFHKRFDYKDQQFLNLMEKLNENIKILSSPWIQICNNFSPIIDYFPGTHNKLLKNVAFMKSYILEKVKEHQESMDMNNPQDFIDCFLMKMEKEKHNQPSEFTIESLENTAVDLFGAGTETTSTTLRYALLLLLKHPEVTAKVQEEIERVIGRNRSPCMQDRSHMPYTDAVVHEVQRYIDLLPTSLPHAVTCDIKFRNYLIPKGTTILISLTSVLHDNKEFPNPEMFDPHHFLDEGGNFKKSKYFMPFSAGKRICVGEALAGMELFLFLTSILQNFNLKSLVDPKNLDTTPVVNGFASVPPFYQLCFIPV

Cytochrome P450 3A4 = Cytochrome P450 3A4 (Homo sapiens, UniProt P08684); test: Time dependent inhibition of CYP3A4 in human liver microsomes assessed as inhibition constant; assay type: ADME
Chain of Cytochrome P450 3A4 (P08684 whole entry): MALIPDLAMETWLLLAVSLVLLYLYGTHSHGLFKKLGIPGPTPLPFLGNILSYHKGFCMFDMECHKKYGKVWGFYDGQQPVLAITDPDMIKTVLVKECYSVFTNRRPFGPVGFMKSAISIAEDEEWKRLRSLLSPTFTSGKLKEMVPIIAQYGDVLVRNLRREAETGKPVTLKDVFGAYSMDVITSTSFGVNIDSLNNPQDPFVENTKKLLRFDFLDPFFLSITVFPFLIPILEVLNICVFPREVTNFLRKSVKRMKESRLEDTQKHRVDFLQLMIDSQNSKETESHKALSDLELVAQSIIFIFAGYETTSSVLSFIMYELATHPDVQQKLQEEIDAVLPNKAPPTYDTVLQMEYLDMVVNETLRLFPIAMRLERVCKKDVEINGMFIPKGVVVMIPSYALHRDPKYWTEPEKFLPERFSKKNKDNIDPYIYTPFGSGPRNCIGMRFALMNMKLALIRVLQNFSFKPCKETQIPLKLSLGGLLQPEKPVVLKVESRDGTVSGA

[9] = Efflux ratio of permeability in human Caco2 cells; assay type: ADME, cell-based; conditions: caco-2
[10] = Aqueous solubility of the compound at pH 1; assay type: physicochemical; conditions: buffer
[11] = Half life in Sprague-Dawley rat at 2 mg/kg, iv measured up to 24 hrs by LC-MS/MS analysis; assay type: ADME, organism-based; conditions: in vivo
Procedure, shortened: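 Sprague-Dawley rats, 2 mg/kg by 5 min iv infusion in 9:1 PEG:EtOH, n=5.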

[12] = Half life in cynomolgus monkey at 1 mg/kg, iv measured up to 24 hrs by LC-MS/MS analysis; assay type: ADME, organism-based, Macaca fascicularis; conditions: in vivo
Procedure, shortened: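 Male Beagle dogs and male cynomolgus monkeys, 1 mg/kg by 5 min iv infusion in 9:1 PEG:EtOH, n=3.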

[13] = Oral bioavailability in cynomolgus monkey at 1 mg/kg dosed as nano suspension measured up to 24 hrs by LC-MS/MS analysis; assay type: ADME, organism-based, Macaca fascicularis; conditions: in vivo
Procedure, shortened: (§1)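 Oral dosing as a nanosuspension in Sprague–Dawley rat, male Beagle dog and male cynomolgus monkey; dogs pretreated with pentagastrin.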

[14] = Volume of steady state distribution in Beagle dog at 1 mg/kg, iv measured up to 24 hrs by LC-MS/MS analysis; assay type: ADME, organism-based, Canis lupus familiaris; conditions: in vivo
Procedure, shortened: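 Male Beagle dog or male cynomolgus monkey; 1 mg/kg as 5 min iv infusion in 9:1 PEG:EtOH; n = 3; volume of distribution at steady state.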

[15] = Oral bioavailability in Beagle dog at 1 mg/kg dosed as nano suspension measured up to 24 hrs by LC-MS/MS analysis; assay type: ADME, organism-based, Canis lupus familiaris; conditions: in vivo; procedure, shortened: as §1
[16] = Cardiotoxicity in unconscious telemeterized rabbit assessed as increase in QTcf time at 10 mg/kg; assay type: toxicity, organism-based, Oryctolagus cuniculus; conditions: in vivo
[17] = Hemodynamic activity in unconscious telemeterized rabbit assessed as decrease in heart rate at >= 10 mg/kg; assay type: ADME, organism-based, Oryctolagus cuniculus; conditions: in vivo
[18] = Hemodynamic activity in conscious telemeterized rat assessed as change in blood pressure at >= 10 mg/kg; assay type: ADME, organism-based; conditions: in vivo
[19] = Hemodynamic activity in conscious telemeterized rat assessed as change in heart rate at >= 10 mg/kg; assay type: ADME, organism-based; conditions: in vivo
[20] = Hepatotoxicity in rat at 100 mg/kg, po administered for 2 week; assay type: toxicity, organism-based; conditions: in vivo, 336 h, time 2 weeks
Procedure, shortened: (§2)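 Rats given oral doses of 10, 30 or 100 mg/kg daily for 2 weeks in a repeat-dose toxicity study.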

[21] = Induction of necrosis in rat at 100 mg/kg, po administered for 2 week; assay type: organism-based; conditions: in vivo, 336 h, time 2 weeks; procedure, shortened: as §2

CNc1nc(Nc2ccc(-n3cnc(C)n3)c(OC)c2)nc2c1CC[C@H]2c1ccc(F)cc1
IC50 [1]: 0.0066 µM
inhibition in vivo at 30 mg/kg [2]: 81%
inhibition in vivo at 10 mg/kg [3]: 41%
AUC(0-t) at 24 h [4]: 4 µM·h
inhibition [5]: Active
Activity (Brain): 66%
Emax (PXR (NR1I2)): 36%
inhibition at 50 µM [6]: 30%
t1/2 [7]: 0.45 h
Fu [8]: 0.8%
IC50 (Cytochrome P450 2C8): 4.5 µM
IC50 (Cytochrome P450 2C9): 7.4 µM
Ki (Cytochrome P450 3A4): 83 µM
Ratio [9]: 0.8
solubility [10]: 19 µg/mL (≈ 42.6 µM)
t1/2 [11]: 2.7 h
t1/2 [12]: 2.9 h
F [13]: 45%
Vdss [14]: 6.1 L/kg
F [15]: 85%
Time [16]: 3 ms
Activity [17]: Non-Toxic
Activity [18]: Non-Toxic
Activity [19]: Non-Toxic
Activity [20]: Non-Toxic
Activity [21]: Non-Toxic

— ChEMBL document CHEMBL4699441, “Identification and Preclinical Evaluation of the Bicyclic Pyrimidine γ-Secretase Modulator BMS-932481” (ACS Med Chem Lett, 2019)
